Test results published in ChEMBL document CHEMBL1130202, “Biologically active heteroarotinoids exhibiting anticancer activity and decreased toxicity” (J Med Chem, 1997).
Active and inactive are the calls of the source. No cut-off for these calls is given here.

Tests used:
Mus musculus [1] = species on record: Mus musculus; assay: Effect of compound on thymus to body weight ratios in mice at high dose on day 65; assay type: functional
In short: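 Male B6D2F1 mice were dosed daily by gavage in corn oil, with TTNPB given at 0.1–0.8 or 0.01/0.05 mg/kg/day. Thymus-to-body weight ratio (×1000) was taken at necropsy on day 65 against vehicle 1, or on day 25 for the 0.01/0.05 groups against vehicle 2. Mean ± SD of 4–8 animals, reported as % difference from vehicle.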

Mus musculus [2] = species on record: Mus musculus; assay: Effect of compound on serum triglycerides levels in mice at low dose on day 36; assay type: functional
In short: (§1)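 Male B6D2F1 mice dosed daily by oral gavage in corn oil at low, mid 1, mid 2 or high dose. Blood sampled on set days (8, 29, 36, 65) for clinical chemistry, serum alkaline phosphatase and triglycerides. Group mean ± SD reported as % relative to vehicle 1; significance p < 0.05 versus corn oil vehicle.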

Mus musculus [3] = species on record: Mus musculus; assay: Fracture incidence in mouse at mid dose 1; 0/8
Mus musculus [4] = species on record: Mus musculus; assay: Compound total dose to termination (day 25/65) in low dose; assay type: functional
In short: (§2)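 Male B6D2F1 mice given daily oral gavage in corn oil; dosages increased during the study (day 30 or day 51 depending on compound). Cumulative dose in mg/kg administered up to termination (day 65, or day 25 for TTNPB 0.01/0.05 mg/kg/day groups).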

Mus musculus [5] = species on record: Mus musculus; assay: Effect of compound on Spleen to body weight ratios in mice at low dose on day 65; assay type: functional
In short: (§3)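 Male B6D2F1 mice dosed daily by gavage with compound in corn oil; vehicle 1 (corn oil) controls run to termination on day 65. Low, mid 1, mid 2 and high dose groups, with dosage increases partway through the study. Organ-to-body weight ratios (×1000) taken at necropsy on day 65, reported as mean ± SD for 4 to 8 animals and as % difference from vehicle.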

Mus musculus [6] = species on record: Mus musculus; assay: Enlarged spleen in Gross pathological observations in mice with hypervitaminosis A at mid dose 1 with gross observations/total number of mice in group; 1/16; assay type: functional, organism-based
Mus musculus [7] = species on record: Mus musculus; assay: Effect of compound on white blood cells levels in mice at low dose on day 8; assay type: functional
In short: (§4)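 Male B6D2F1 mice were gavaged daily with compound in corn oil at low, mid 1, mid 2 or high dose. Serum triglycerides and circulating white blood cells were measured on the stated day (8, 29, 36, 65). Values are group mean ± SD expressed as % relative to corn-oil vehicle, with significance at p ≤ 0.05.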

Mus musculus [8] = species on record: Mus musculus; assay: Effect of compound on right testicle to body weight ratios in mice at high dose on day 65; assay type: functional; in short: as §3
Mus musculus [9] = species on record: Mus musculus; assay: Effect of compound on serum Alkaline phosphatase levels in mice at mid dose 1 on day 65; assay type: functional; in short: as §1
Mus musculus [10] = species on record: Mus musculus; assay: Compound total dose to termination (day 25/65) in high dose; assay type: functional; in short: as §2
Mus musculus [11] = species on record: Mus musculus; assay: Avoiding pressure on limbs in mice at low dose with Hypervitaminosis; 0/16; assay type: functional, organism-based; conditions: Limb
Mus musculus [12] = species on record: Mus musculus; assay: Average number of fractures per mouse at mid dose 1
Mus musculus [13] = species on record: Mus musculus; assay: Effect of compound on serum Alkaline phosphatase levels in mice at high dose on day 65; assay type: functional; in short: as §1
Mus musculus [14] = species on record: Mus musculus; assay: Effect of compound on serum triglycerides levels in mice at low dose on day 8; assay type: functional; in short: as §4
Mus musculus [15] = species on record: Mus musculus; assay: Compound total dose to termination (day 25/65) in mid dose 2; assay type: functional; in short: as §2
Mus musculus [16] = species on record: Mus musculus; assay: Enlarged lymph in gross pathological observations in mice with hypervitaminosis A at low dose with gross observations/total number of mice in group; 1/16; assay type: functional, organism-based
Mus musculus [17] = species on record: Mus musculus; assay: Effect of compound on serum triglycerides levels in mice at mid dose 1 on day 8; assay type: functional; in short: as §4
Mus musculus [18] = species on record: Mus musculus; assay: Compound total dose to termination (day 25/65) in mid dose 1; assay type: functional; in short: as §2
Mus musculus [19] = species on record: Mus musculus; assay: Enlarged lymph in gross pathological observations in mice with hypervitaminosis A in mice at high dose with gross observations/total number of mice in group; 1/16; assay type: functional, organism-based
Mus musculus [20] = species on record: Mus musculus; assay: Effect of compound on serum Alkaline phosphatase levels in mice at low dose on day 29; assay type: functional; in short: as §1
Mus musculus [21] = species on record: Mus musculus; assay: Enlarged spleen in Gross pathological observations in mice with hypervitaminosis A at high dose with gross observations/total number of mice in group; 0/16; assay type: functional, organism-based
Mus musculus [22] = species on record: Mus musculus; assay: Effect of compound on Spleen to body weight ratios in mice at high dose on day 65; assay type: functional; in short: as §3
Mus musculus [23] = species on record: Mus musculus; assay: Effect of compound on serum triglycerides levels in mice at mid dose 1 on day 36; assay type: functional; in short: as §4
Mus musculus [24] = species on record: Mus musculus; assay: Avoiding pressure on limbs in mice at mid dose 2 with Hypervitaminosis; 0/16; assay type: functional, organism-based; conditions: Limb
Mus musculus [25] = species on record: Mus musculus; assay: Effect of compound on white blood cells levels in mice at high dose on day 65; assay type: functional; in short: as §4
Mus musculus [26] = assay: Effect of compound on Spleen to body weight ratios in mice at 0.01 mg/kg/day dose; all the animals died by day 65; assay type: functional, organism-based
Mus musculus [27] = assay: Effects of retinoids on thymus to body weight ratios in mice at 0.05 mg/kg/day dose
Mus musculus [28] = assay: Effect of compound on Spleen to body weight ratios in mice at 0.2 mg/kg/day dose on day 65; dead by day 65; assay type: functional, organism-based; in short: as §3
Mus musculus [29] = assay: Approximate day to determine 10% weight loss in mice at 0.01 mg/kg/day; assay type: functional
In short: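 Male B6D2F1 mice dosed daily by gavage in corn oil; body weights followed to termination (day 65, or day 25 for TTNPB 0.01/0.05 mg/kg/day groups) and compared with the matching vehicle group. Value is approximate day of onset of 10% body weight reduction versus vehicle.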

Mus musculus [30] = assay: Enlarged spleen in Gross pathological observations with hypervitaminosis A in mice at 0.1 mg/kg/day dose with gross observations/total number of animals in group; 4/16; assay type: functional, organism-based
Mus musculus [31] = assay: Alopecia observed at 0.4 mg/kg/day dose in mice with hypervitaminosis; 8/16; assay type: functional, organism-based
Mus musculus [32] = assay: Effect of compound on adrenal to body weight ratios in mice at 0.01 mg/kg/day dose; measured on day 25
Mus musculus [33] = assay: Alopecia observed at 0.1 mg/kg/day dose in mice with hypervitaminosis; 10/16; assay type: functional, organism-based
Mus musculus [34] = assay: Effect of compound on Spleen to body weight ratios in mice at 0.8 mg/kg/day dose on day 65; dead by day 65; assay type: functional, organism-based; in short: as §3
Mus musculus [35] = assay: Alopecia observed at 0.01 mg/kg/day dose in mice with hypervitaminosis; 6/8; assay type: functional, organism-based
Mus musculus [36] = assay: Avoiding pressure on limbs at 0.4 mg/kg/day dose in mice with hypervitaminosis; 0/16; assay type: functional, organism-based; conditions: Limb
Mus musculus [37] = assay: Total dose of 10% weight loss in mice at 0.05 mg/kg/day; assay type: functional
Mus musculus [38] = species on record: Mus musculus; assay: Compound toxicity determined by total dose to termination (day 25/65) in high dose; assay type: functional; in short: as §2
Mus musculus [39] = species on record: Mus musculus; assay: Effect of compound on serum Alkaline phosphatase levels in mice at high dose on day 29; assay type: functional; in short: as §1
[40] = Mortality rate in mice in mid dose 1; assay type: ADME; conditions: mouse, in vivo
In short: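 Male B6D2F1 mice given compound daily by gavage in corn oil at the stated dose levels, with corn oil vehicle controls. Deaths counted as animals found dead or sacrificed moribund, with day(s) of death recorded. Heteroarotinoid groups ran to day 65 and low-dose reference groups to day 25.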

Mus musculus [41] = species on record: Mus musculus; assay: Fracture incidence in mouse at mid dose 1; 5/8
Mus musculus [42] = species on record: Mus musculus; assay: Effect of compound on Spleen to body weight ratios in mice at low dose; assay type: functional; in short: as §3

## CC(/C=C/C=C(\C)c1ccc2c(c1)C(C)(C)CCO2)=C\C(=O)O
Mus musculus [1]
  Activity: 1.3
Mus musculus [2]
  Activity: 187.1
Mus musculus [3]
  Activity: inactive
Mus musculus [4]
  Total dose: 207.1 mg/kg
Mus musculus [5]
  Activity: 2.3
Mus musculus [6]
  Activity: inactive
Mus musculus [7]
  Activity: 4.84
Mus musculus [8]
  Activity: 3
Mus musculus [9]
  Activity: 127.1
Mus musculus [10]
  Total dose: 3106.5 mg/kg
Mus musculus [11]
  Activity: inactive
Mus musculus [12]
  Activity: 0
Mus musculus [13]
  Activity: 156.8
Mus musculus [14]
  Activity: 96.8
Mus musculus [15]
  Total dose: 828.4 mg/kg
Mus musculus [16]
  Activity: inactive
Mus musculus [17]
  Activity: 97.2
Mus musculus [18]
  Total dose: 414.2 mg/kg
Mus musculus [19]
  Activity: inactive
Mus musculus [20]
  Activity: 96.8
Mus musculus [21]
  Activity: inactive
Mus musculus [22]
  Activity: 3
Mus musculus [23]
  Activity: 202.8
Mus musculus [24]
  Activity: inactive
Mus musculus [25]
  Activity: 3.7

## C/C(=C\c1ccc(C(=O)O)cc1)c1ccc2c(c1)C(C)(C)CCC2(C)C
Mus musculus [26]
  Activity: Toxic
Mus musculus [27]
  Activity: Toxic
Mus musculus [28]
  Activity: Toxic
Mus musculus [29]
  Activity: >25
Mus musculus [30]
  Activity: Weak activity
Mus musculus [31]
  Activity: Weak activity
Mus musculus [32]
  Activity: Toxic
Mus musculus [33]
  Activity: Weak activity
Mus musculus [34]
  Activity: Toxic
Mus musculus [35]
  Activity: Active
Mus musculus [36]
  Activity: inactive
Mus musculus [37]
  Dose: 0.4 mg/kg

## C/C(=C\c1ccc(C(=O)O)cc1)c1ccc2c(c1)C(C)(C)CCO2
Mus musculus [38]
  Total dose: 1176.8 mg/kg
Mus musculus [5]
  Activity: 3.6
Mus musculus [39]
  Activity: 103.1
Mus musculus [9]
  Activity: 123.1
Mus musculus [12]
  Activity: 1.9
[40]
  Mortality: 0 day of death
Mus musculus [41]
  Activity: Weak activity

## CC(/C=C/C=C(\C)c1ccc2c(c1)C(C)(C)CCS2)=C\C(=O)O
Mus musculus [1]
  Activity: 1.5
Mus musculus [2]
  Activity: 194.9
Mus musculus [3]
  Activity: inactive
Mus musculus [4]
  Total dose: 207.1 mg/kg
Mus musculus [39]
  Activity: 94.6
Mus musculus [8]
  Activity: 2.7
Mus musculus [10]
  Total dose: 3106.5 mg/kg
Mus musculus [11]
  Activity: inactive
Mus musculus [13]
  Activity: 159
Mus musculus [14]
  Activity: 97.5
Mus musculus [15]
  Total dose: 828.4 mg/kg
[40]
  Mortality: 1 day of death
Mus musculus [16]
  Activity: inactive
Mus musculus [17]
  Activity: 97.6
Mus musculus [18]
  Total dose: 414.2 mg/kg
Mus musculus [19]
  Activity: inactive
Mus musculus [20]
  Activity: 94.9
Mus musculus [21]
  Activity: inactive
Mus musculus [22]
  Activity: 2.6
Mus musculus [42]
  Activity: 2.1
Mus musculus [23]
  Activity: 212.7
Mus musculus [24]
  Activity: inactive
Mus musculus [25]
  Activity: 4.18
